Where a SMILES comes first, the peptide text is derived from it. The star is where a group is joined. Palmitoyl = CCCCCCCCCCCCCCCC(=O)*
Legend:
[1] = tested on: human platelets; assay: 12; type: cell-based; conditions: 10 μM 12(S)-HETE, fura-2-labeled human platelets
In short: (§1)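 Gel-purified platelets loaded with 2.5 μM fura-2/AM, 30 min at 37 °C. Emission recorded at 510 nm with dual excitation at 340/380 nm. For line 6, platelets preincubated with test compound or vehicle before AYPGKF.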

[2] = molecular target: T1, GPR31 (Homo sapiens, UniProt O00270); assay: 12; type: cell-based; conditions: 100 nmol/L 12(S)-HETE, human platelets, signal at 15 to 120 minutes
In short: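 Gel-purified human platelets pretreated with test compound at graded levels, then activated with 12(S)-HETE. Lysis on ice for 10 min in Tris-HCl pH 7.5 buffer with NP-40, DTT and protease inhibitors, then cleared at 14 000 g. Rap1-GTP pulled down with RalGDS-RBD agarose, 60 min at 4 °C. Detected by 15% SDS-PAGE and anti-Rap1 immunoblot; lysate aliquots used for total Rap1. IC50 from dose response.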
Target sequence in this assay (O00270 whole entry): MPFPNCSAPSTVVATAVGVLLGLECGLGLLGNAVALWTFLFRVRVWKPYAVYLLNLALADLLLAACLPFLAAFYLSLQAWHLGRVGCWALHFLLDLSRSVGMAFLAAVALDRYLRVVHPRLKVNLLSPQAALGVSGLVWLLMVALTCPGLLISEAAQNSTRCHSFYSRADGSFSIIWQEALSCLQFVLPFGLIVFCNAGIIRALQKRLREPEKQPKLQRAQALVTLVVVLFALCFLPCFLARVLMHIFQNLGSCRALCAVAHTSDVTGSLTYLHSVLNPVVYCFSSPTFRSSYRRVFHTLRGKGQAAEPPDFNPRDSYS

[3] = tested on: human platelets; assay: Platelet aggregation by 12; type: cell-based; conditions: 5, 10 and 20 μmol/L 12(S)-HETE, human PRP
[4] = molecular target: T1, GPR31; assay: Cre-luciferase activation assay in GPR31-transfected CHO cells; type: cell-based; conditions: 6 hours
In short: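 CHO cells cotransfected by lipofection with Cre-luciferase and GPR31 plasmids, 8 μg each. Cells plated and treated 6 h with 10 μM forskolin with or without 300 nmol/L 12(S)-HETE. Cells then lysed and luciferase activity read as relative light units.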
Target sequence in this assay (O00270 whole entry, species assumed): as the sequence (O00270 whole entry) above

[5] = molecular target: T1, GPR31; assay: 12; type: cell-based; conditions: 10 and 20 μM 12(S)-HETE, fura-2-labeled GPR31/CHO cells
In short: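 Human GPR31 transiently transfected into CHO cells. Cells labelled with fura-2 and challenged with 12(S)-HETE; Ca2+ flux followed over time.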
Target sequence in this assay (O00270 whole entry, species assumed): as the sequence (O00270 whole entry) above

[6] = tested on: p38 MAPK phosphorylation; assay: Immunoblot of 12; type: cell-based, human
In short: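 Gel-purified human platelets incubated in an aggregometer at 37 °C with 12(S)-HETE, with or without 1 or 3 μM test compound, for various times. Solubilised in SDS-PAGE sample buffer and run on 10% SDS-PAGE at equal protein. Immunoblotted for phospho-p38 (Thr180/Tyr182).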

[7] = tested on: platelet-rich plasma; assay: Thrombin-induced clot retraction in PRP; type: cell-based, human; conditions: 10 or 30 μM inhibitor, 3 nmol/L thrombin, RT, 15 minutes to 4 hours
In short: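 Citrated platelet-rich plasma adjusted to […] and diluted in PBS with red blood cells in glass tubes. CaCl2 added to a final 0.5 mmol/L. Pretreated with 10 or 30 μM test compound, P2Y12 inhibitor or vehicle. Clotting started with 3 or 10 nmol/L thrombin at room temperature. Clots photographed at 0, 5, 10, 15 and 30 min and at 1, 2 and 4 h.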

[8] = tested on: RASA3; assay: Thrombin-induced RASA3 membrane localization in human platelets; type: cell-based; conditions: GPR310 1 μM, AZD1283 10 μM, dual, or LY294002 10 μM, 3 nmol/L thrombin
[9] = tested on: Rap1; assay: Thrombin-induced Rap1 activation in human platelets; type: cell-based; conditions: GPR310 3 μM, AZD1283 10 μM or dual; 3 nmol/L thrombin, 15 min, gel-purified platelets
[10] = tested on: mouse platelets; assay: Ex vivo platelet aggregation after sc dosing; type: in vivo; conditions: mice, 10 mg/kg sc, 4 h; AYPGKF 100 μmol/L or thrombin 10 nmol/L
[11] = tested on: PAR4; assay: AYPGKF-mediated calcium flux in human platelets; type: cell-based; conditions: 3 μM GPR310, 160 μM AYPGKF, fura-2-labeled human platelets
In short: as §1

[12] = molecular target: T2, PAR2 (Homo sapiens, UniProt P55085); assay: Calcium flux, recombinant PAR2, SLIGRL; type: cell-based; conditions: GPR310 6 μM; 100 μM SLIGRL
T2 sequence (P55085 26-397): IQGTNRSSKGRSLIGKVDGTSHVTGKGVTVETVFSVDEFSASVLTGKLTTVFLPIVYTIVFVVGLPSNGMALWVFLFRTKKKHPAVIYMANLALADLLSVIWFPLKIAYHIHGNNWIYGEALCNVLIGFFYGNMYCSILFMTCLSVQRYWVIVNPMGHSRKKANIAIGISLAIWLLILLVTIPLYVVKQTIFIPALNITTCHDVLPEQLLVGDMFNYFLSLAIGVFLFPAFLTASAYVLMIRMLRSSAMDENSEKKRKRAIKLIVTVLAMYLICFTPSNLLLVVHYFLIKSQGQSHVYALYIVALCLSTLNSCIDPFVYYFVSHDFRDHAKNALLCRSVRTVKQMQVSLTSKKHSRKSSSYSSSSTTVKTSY

[13] = tested on: Rap1; assay: AYPGKF; type: cell-based; conditions: human platelets, peak shifted from 5 to 15 minutes
[14] = tested on: human platelets; assay: Collagen-mediated human platelet aggregation; type: cell-based; conditions: 10 μg/mL collagen; 3 μmol/L GPR310 or 30 μmol/L ML355; P<0.001
[15] = molecular target: CXCR4 (Homo sapiens, UniProt P61073); assay: Calcium flux in human neutrophils, SDF1α; type: cell-based; conditions: GPR310 6 μM, 100 nmol/L SDF1α
[16] = tested on: mouse platelets; assay: AYPGKF-induced aggregation and ATP release in mouse PRP; type: cell-based; conditions: 30 μM GPR310 spiked, 100 μM AYPGKF
In short: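 Mouse platelet-rich plasma spiked with test compound, then stimulated with 100 μM AYPGKF. Run at 37 °C with stirring at 900 rpm in a lumi-aggregometer. Aggregation and dense-granule ATP release recorded together; ATP detected with luciferin/luciferase reagent and calibrated against an ATP standard.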

[17] = Pharmacokinetics of sc injected pepducin in mouse plasma; type: in vivo; conditions: CD-1, mouse, 10 mg/kg
In short: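 CD-1 mice given 10 mg/kg test compound subcutaneously in 10% DMSO. Vena cava blood drawn into heparin at 5, 15 and 30 min and 1, 4, 5, 14 and 24 h. Pepducin extracted from plasma and quantified by LC-MS to obtain peak level and terminal elimination.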

[18] = molecular target: T3, PAR1 (Homo sapiens, UniProt P25116); assay: Calcium flux in HEK293 recombinant system, SFLLRN; type: cell-based; conditions: GPR310 6 μM, 100 μM SFLLRN
T3 sequence (P25116 22-425): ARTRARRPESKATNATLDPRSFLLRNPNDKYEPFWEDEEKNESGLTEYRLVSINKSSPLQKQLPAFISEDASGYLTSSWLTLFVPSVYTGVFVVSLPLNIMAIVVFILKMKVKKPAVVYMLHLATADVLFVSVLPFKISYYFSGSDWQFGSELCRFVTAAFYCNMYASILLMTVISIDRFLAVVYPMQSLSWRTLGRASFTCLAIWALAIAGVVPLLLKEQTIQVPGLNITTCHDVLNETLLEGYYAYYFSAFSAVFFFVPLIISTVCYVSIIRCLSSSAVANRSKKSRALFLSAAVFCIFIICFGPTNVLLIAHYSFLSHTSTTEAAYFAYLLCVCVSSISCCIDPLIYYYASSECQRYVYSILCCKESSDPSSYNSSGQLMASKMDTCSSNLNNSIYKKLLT

[19] = tested on: pAKT, pERK; assay: Immunoblot of thrombin-induced Akt and ERK phosphorylation in human platelets; type: cell-based; conditions: 1 μM GPR310, 3 nmol/L thrombin, 15 min
In short: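 Gel-purified human platelets pretreated with or without 1 μM test compound, then stimulated with 3 nmol/L thrombin for 15 min. Equal protein resolved on 10% SDS-PAGE and immunoblotted for phospho-AKT and phospho-ERK, with β-actin as loading control.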

[20] = tested on: PAR1; assay: PAR1; type: cell-based, human
[21] = Tail bleeding time; type: in vivo, mouse; conditions: mice, 4 hours after 5 and 10 mg/kg sc, n=10
In short: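 Mice anaesthetised 4 h after subcutaneous test compound or vehicle and kept on a 37 °C homeothermic blanket. Tail transected 5 mm from the tip and immersed at once in 37 °C saline. Time to cessation recorded; cessation counted only once bleeding had stopped for 1 min.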

[22] = tested on: IL-8 receptor CXCR1/2; assay: Calcium flux in human neutrophils, IL-8; type: cell-based; conditions: GPR310 6 μM, 50 nmol/L IL-8
[23] = tested on: ADP receptors; assay: Calcium flux, ADP; type: cell-based, human; conditions: GPR310 6 μM; 20 μM ADP
[24] = tested on: PAR4; assay: PAR4; type: cell-based, human; conditions: 30 μmol/L ML355, 2 min preincubation, 160 μmol/L AYPGKF, aggregation at 15 min

CXCR4, sequence (P61073 whole entry): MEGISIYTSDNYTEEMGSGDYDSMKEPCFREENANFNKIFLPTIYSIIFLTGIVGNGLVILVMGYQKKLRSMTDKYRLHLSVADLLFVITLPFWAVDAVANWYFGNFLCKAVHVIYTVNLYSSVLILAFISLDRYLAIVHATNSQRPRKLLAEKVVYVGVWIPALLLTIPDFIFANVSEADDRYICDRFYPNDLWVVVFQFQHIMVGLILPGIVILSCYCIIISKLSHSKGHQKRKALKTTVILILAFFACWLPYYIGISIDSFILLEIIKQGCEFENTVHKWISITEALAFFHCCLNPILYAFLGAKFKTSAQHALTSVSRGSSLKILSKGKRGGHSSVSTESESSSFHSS

CCCCC/C=C\C[C@H](O)/C=C/C=C\C/C=C\CCCC(=O)O [12(S)-HETE]
calcium flux [1]: negligible
Rap1-GTP activation [2]: strongly activated
activation of platelet aggregation [3]: failed to effectively activate platelet aggregation
inhibition of AC (adenylyl cyclase) activity ([4]; 300 nmol/L 12(S)-HETE with 10 μM forskolin, not observed in Cre-luci controls): significant inhibition
calcium mobilization [5]: low but detectable calcium transients
p38 MAPK phosphorylation activation ([6]; 100 nmol/L 12(S)-HETE, 15 minutes, human platelets): rapidly (15 minutes) activated

CCOC(=O)c1cc(C#N)c(N2CCC(C(=O)NS(=O)(=O)Cc3ccccc3)CC2)nc1C [AZD1283, reference compound]
clot retraction time vs vehicle [7]: longer clot retraction times
suppression of thrombin-induced RASA3 appearance in plasma membrane [8]: complete suppression
inhibition of thrombin-induced Rap1 activation [9]: partially suppressed

CCCCCCCCCCCCCCCC(=O)N[C@@H](CCCNC(=N)N)C(=O)N[C@@H](C)C(=O)N[C@@H](CC(C)C)C(=O)N[C@@H](CCC(N)=O)C(=O)N[C@@H](CCCCN)C(=O)N[C@@H](CCCNC(=N)N)C(=O)N[C@@H](CC(C)C)C(=O)N[C@@H](CCCNC(=N)N)C(=O)N[C@@H](CCC(=O)O)C(=O)N1CCC[C@H]1C(=O)N[C@@H](CCC(=O)O)C(=O)N[C@@H](CCCCN)C(=O)N[C@@H](CCC(N)=O)C(=O)N1CCC[C@H]1C(=O)N[C@@H](CCCCN)C(=O)N[C@@H](CC(C)C)C(=O)N[C@@H](CCC(N)=O)C(=O)N[C@@H](CCCNC(=N)N)C(=O)N[C@@H](C)C(=O)N[C@@H](CCC(N)=O)C(=O)N[C@@H](C)C(N)=O [GPR310] (Palmitoyl-RALQKRLREPEKQPKLQRAQA-NH2; C-terminus assumed)
ex vivo antiplatelet effect at high agonist concentration [10]: reversed
suppression of AYPGKF-mediated Ca2+ response [11]: 80%
inhibition of recombinant PAR2 calcium flux [12]: no detected inhibition
inhibition of AYPGKF-induced Rap1-GTP signal [13]: significantly attenuated
clot retraction time vs vehicle [7]: longer clot retraction times
suppression of thrombin-induced RASA3 appearance in plasma membrane [8]: complete suppression
inhibition of collagen-mediated platelet aggregation [14]: almost completely inhibited
inhibition of thrombin-induced Rap1 activation [9]: partially suppressed
inhibition of calcium flux (CXCR4) [15]: did not inhibit
inhibition of ATP release, mouse PRP [16]: inhibited
inhibition of platelet aggregation, mouse PRP [16]: inhibited
Tmax [17]: 1 h
level at time molar at 4 h [17]: 3500 nM
level at time molar at 14 h [17]: 10 nM
inhibition of PAR1 calcium flux [18]: minimal inhibition
inhibition of thrombin-induced Akt phosphorylation [19]: attenuated
inhibition of thrombin-mediated ERK activation [19]: inhibited
inhibition of PAR1-mediated platelet aggregation ([20]; 10 μmol/L GPR310, 3 μM SFLLRN, gel-purified human platelets): significant inhibition
inhibition of PAR1-mediated platelet aggregation ([20]; 10 μmol/L GPR310, 10 μmol/L SFLLRN, gel-purified human platelets): no significant effect
tail bleeding time vs vehicle control [21]: no difference
inhibition of calcium flux (CXCR1/2) [22]: did not inhibit
inhibition of 12(S)-HETE-induced p38 MAPK phosphorylation ([6]; 1 to 3 μM GPR310, human platelets): completely attenuated
inhibition of calcium flux (ADP receptors) [23]: did not inhibit

COc1cccc(CNc2ccc(S(=O)(=O)Nc3nc4ccccc4s3)cc2)c1O [ML355, reference compound]
inhibition of collagen-mediated platelet aggregation [14]: to a similar extent
inhibition of PAR1-mediated platelet aggregation ([20]; 30 μmol/L ML355, 3 μmol/L SFLLRN): considerable inhibition
inhibition of PAR1-mediated platelet aggregation ([20]; 30 μmol/L ML355, 10 μmol/L SFLLRN): but not 10 μmol/L SFLLRN
inhibition of PAR4-mediated platelet aggregation [24]: inhibition

C=C[C@@]1(C)CC(=O)[C@]2(O)[C@@]3(C)[C@@H](O)CCC(C)(C)[C@@H]3[C@H](O)[C@H](OC(C)=O)[C@@]2(C)O1 [forskolin]
induction of cAMP-responsive element-luciferase reporter ([4]; CHO-K1 cells expressing GPR31 and Cre-luciferase, 10 μM forskolin): 10 fold
